Data on one compound can be found in ChEMBL document CHEMBL5053511, “Discovery of a Novel BCL-XL PROTAC Degrader with Enhanced BCL-2 Inhibition” (J Med Chem, 2021).

Molecules are shown by their SMILES. Activity calls are given as the source filed them. The rule behind the calls is not given here.

For assay [1], the target named is T1, von Hippel-Lindau disease tumor suppressor/Bcl-2-like protein 1 (Homo sapiens, UniProt Q07817+P40337). Description: Protac activity at VHL/BCL-XL in human MOLT-4 cells assessed as induction of BCL-XL degradation at 10 uM pretreated with VHL-032 followed by compound treatement measured after 12 hrs by Western blot analysis. The format is cell-based. The essentials:
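MOLT-4 cells were pretreated with 10 µM VHL-032 or 1 µM MG-132, followed by 12 h compound treatment. BCL-XL and β-actin were immunoblotted; blots representative of three experiments.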
Target sequence in this assay (P40337 whole entry, looked up): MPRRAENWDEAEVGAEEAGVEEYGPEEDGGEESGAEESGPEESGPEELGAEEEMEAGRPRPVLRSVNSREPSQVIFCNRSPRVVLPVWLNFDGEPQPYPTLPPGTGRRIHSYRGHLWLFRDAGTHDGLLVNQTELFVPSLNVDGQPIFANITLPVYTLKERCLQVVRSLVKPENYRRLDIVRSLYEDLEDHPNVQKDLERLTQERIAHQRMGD
Target sequence in this assay (Q07817 whole entry, looked up): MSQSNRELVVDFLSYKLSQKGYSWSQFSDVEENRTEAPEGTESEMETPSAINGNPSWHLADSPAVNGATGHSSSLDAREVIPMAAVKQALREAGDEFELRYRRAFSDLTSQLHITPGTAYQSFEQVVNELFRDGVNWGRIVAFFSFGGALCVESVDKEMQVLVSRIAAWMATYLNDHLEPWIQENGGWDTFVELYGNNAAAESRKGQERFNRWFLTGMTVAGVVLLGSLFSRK
On the technique in general: A western blot detects proteins with antibodies after separation by electrophoresis.

The target in assay [2] is T1, von Hippel-Lindau disease tumor suppressor/Bcl-2-like protein 1. Description: Protac activity at VHL/BCL-XL in human MOLT-4 cells assessed as induction of BCL-XL degradation at 100 nM measured up to 72 hrs by Western blot analysis. The format is cell-based. The essentials: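 MOLT-4 cells were treated with 100 nM for a series of times. For washout, cells were treated for 16 h and sampled at times after compound removal. BCL-XL and β-actin were immunoblotted.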
Target sequence in this assay (P40337 whole entry, looked up): as the sequence (P40337 whole entry, looked up) above
Target sequence in this assay (Q07817 whole entry, looked up): as the sequence (Q07817 whole entry, looked up) above

In another assay the test system is Platelet. Description: Cytotoxicity against platelets in human PRP assessed as reduction in cell viability measured after 48 hrs by MTS assay. It counts as cell-based. An outline of the steps:
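Washed human platelets from PRP were kept in HEPES Tyrode's buffer with 1 µM PGE1 and 0.2 units/mL apyrase at 2×10^8/mL.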

Assay [3] addresses T1, von Hippel-Lindau disease tumor suppressor/Bcl-2-like protein 1. Description: Protac activity at VHL/BCL-XL in human MOLT-4 cells assessed as decrease in BCL-XL protein level by densitometric analysis. It counts as cell-based. An outline of the steps:
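MOLT-4 or RS4;11 cells were treated at a range of concentrations for 16 h. BCL-XL was immunoblotted with β-actin loading control, and band densitometry was normalised to β-actin. Mean ± SD of three independent experiments in triplicate.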
Target sequence in this assay (Q07817 whole entry): as the sequence (Q07817 whole entry, looked up) above
Target sequence in this assay (P40337 whole entry): as the sequence (P40337 whole entry, looked up) above

The test system of a further assay is RS4-11. Description: Cytotoxicity against human RS4-11 cells assessed as reduction in cell viability measured after 48 hrs by MTS assay. The format is functional, cell-based. The settings on record: RS4-11, 48 h. For orientation: Tetrazolium assays rely on reduction of a dye to a coloured formazan, in cell work by metabolically active cells.
Assay [4] concerns MOLT-4. Description: Induction of apoptosis in human MOLT-4 cells assessed as […] in full caspase-3 level at up to 1000 nM measured after 16 hrs by immunoblotting analysis. It counts as functional, cell-based. An outline of the steps:
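MOLT-4 cells were treated at a range of concentrations for 16 h. Lysates were immunoblotted for cleaved and full caspase-3, cleaved and full PARP, and β-actin; blots representative of three experiments.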

Assay [5] concerns MOLT-4. Description: Induction of apoptosis in human MOLT-4 cells assessed as late apoptotic cells at 10 nM measured after 48 hrs in presence of QVD by annexinV-FITC/propidium iodide staining based flow cytometry (reference value: 1%). It counts as functional. In general terms: A flow cytometer gives signals particle by particle.
Assay [6] can be described thus: Binding affinity to C-terminal His-tagged human BCL-2 (1 to 211 residues) expressed in Escherichia coli/recombinant human VHL (54 to end residues) fused to human N-terminal GST-tagged elongin-C/elongin -B/N-terminal His-tagged CUL2/Rbx1 expressed in baculovirus infected Sf21 insect cells measured after 2 hrs by AlphaScreen assay. The essentials:
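AlphaScreen displacement, run with or without VCB. Biotin-Bim (80 nM, for BCL-2) or biotin-Bad (16 nM, for BCL-XL) was combined with serially diluted compound and 6×His protein in 25 mM HEPES pH 7.5, 100 mM NaCl, 0.1% BSA, 0.005% Tween 20. Anti-His acceptor beads were added for 1 h at room temperature, then streptavidin donor beads for 30 min in the dark. Ki was fitted by one-site competitive model from peptide concentration and measured Kd values; reported as mean ± SD of at least two experiments in triplicate.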

A short description of assay [7]: Binding affinity to human BCL-XL expressed in Escherichia coli/recombinant human VHL (54 to end residues) fused to human N-terminal GST-tagged elongin-C/elongin -B/N-terminal His-tagged CUL2/Rbx1 expressed in baculovirus infected Sf21 insect cells assessed as ternary complex formation at up to 100000 nM measured after 30 mins by AlphaLISA assay. An outline of the steps:
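Cell-free ternary complex AlphaLISA: 6×His-tagged BCL-XL, BCL-2 or MCL-1 (20 nM) mixed with serially diluted compound (4× dilution) and GST-VCB (20 nM) in 25 mM HEPES pH 7.5, 100 mM NaCl, 0.1% BSA, 0.005% Tween 20. After 30 min at room temperature, glutathione donor beads were added for 15 min, then anti-His acceptor beads for 45 min in the dark. Luminescence was plotted against log compound concentration.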

Assay [8] deals with T1, von Hippel-Lindau disease tumor suppressor/Bcl-2-like protein 1. Description: Binding affinity to VHL/ BCL-XL in human RS4-11 cells assessed as ternary complex formation at up to 300 nM measured after 12 hrs by immunoprecipitation assay. The format is cell-based.
Target sequence in this assay (P40337 whole entry, looked up): as above
Target sequence in this assay (Q07817 whole entry, looked up): as the sequence (Q07817 whole entry, looked up) above
Assay [9] has as its target von Hippel-Lindau disease tumor suppressor/Apoptosis regulator Bcl-2 (Homo sapiens) (UniProt P10415+P40337). Description: Binding affinity to VHL/BCL-2 in human RS4-11 cells assessed as ternary complex formation at up to 300 nM measured after 12 hrs in presence of VHL-032 by immunoprecipitation assay. The format is cell-based.

Chain of von Hippel-Lindau disease tumor suppressor/Apoptosis regulator Bcl-2 (Homo sapiens) (P10415 whole entry, looked up): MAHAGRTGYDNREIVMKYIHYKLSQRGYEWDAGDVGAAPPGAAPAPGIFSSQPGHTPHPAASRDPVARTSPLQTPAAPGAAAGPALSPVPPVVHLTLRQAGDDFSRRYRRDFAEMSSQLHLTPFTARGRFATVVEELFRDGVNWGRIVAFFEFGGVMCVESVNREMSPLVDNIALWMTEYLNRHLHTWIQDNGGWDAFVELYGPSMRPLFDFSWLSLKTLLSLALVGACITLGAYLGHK
Chain of von Hippel-Lindau disease tumor suppressor/Apoptosis regulator Bcl-2 (Homo sapiens) (P40337 whole entry, looked up): as the sequence (P40337 whole entry, looked up) above

As for `Cc1ncsc1-c1ccc([C@H](C)NC(=O)[C@@H]2C[C@@H](O)CN2C(=O)[C@@H](NC(=O)CCCCCCCCC(=O)NC[C@]2(C)CCC(c3ccc(Cl)cc3)=C(CN3CCN(c4ccc(C(=O)NS(=O)(=O)c5ccc(N[C@H](CCN6CCOCC6)CSc6ccccc6)c(S(=O)(=O)C(F)(F)F)c5)cc4)CC3)C2)C(C)(C)C)cc1`, the result in assay [1] and in assay [9] was inactive. For the same compound, the result (in [2]; with MOLT-4 [4]; in assay [7]; in assay [8]) was Active. Further, the results for the IC50 in the assay on Platelet and with RS4-11 were 950 nM and 11.3 nM, respectively. The DC50 in [3] turned out to be 14.3 nM. For the same compound, the Activity in the assay on MOLT-4 [5] is 13%. In addition, the Kd (as a rule, the constant that tells how readily two partners part at equilibrium) in assay [6] is 0.53 nM.
